These results are taken from ChEMBL document CHEMBL6127097, “Structure-Guided Discovery of cis-Hexahydro-pyrido-oxazinones as Reversible, Drug-like Monoacylglycerol Lipase Inhibitors” (J Med Chem, 2024).

Usually fraction unbound stands for the share of the substance not bound to proteins or other matrix. A word on the Kp: it is tissue or fluid exposure divided by exposure in the circulation. In general, IC50 refers to the midpoint of a concentration-inhibition curve.

In data set [1] the target is T1, Monoglyceride lipase (Rattus norvegicus) (UniProt Q8R431).
T1 sequence (whole entry): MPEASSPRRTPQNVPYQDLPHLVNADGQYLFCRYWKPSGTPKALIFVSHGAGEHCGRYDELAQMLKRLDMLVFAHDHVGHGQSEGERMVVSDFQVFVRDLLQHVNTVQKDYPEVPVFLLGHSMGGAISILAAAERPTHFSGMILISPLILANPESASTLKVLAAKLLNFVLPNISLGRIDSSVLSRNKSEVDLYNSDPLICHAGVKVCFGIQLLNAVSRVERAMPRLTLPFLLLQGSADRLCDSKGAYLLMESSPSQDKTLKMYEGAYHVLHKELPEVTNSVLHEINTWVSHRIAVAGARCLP
The data set can be described thus: Binding affinity to rat MAGL assessed as association rate constant by SPR analysis. In a few lines: (§1)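 Human or rat MAGL was immobilized by amine coupling without ethanolamine quenching. Runs were done at 18 °C in 10 mM HEPES, 150 mM NaCl, 0.05% P20, 50 µM EDTA, pH 7.4, with 1% DMSO. Single-cycle kinetics used five concentrations, top 1 µM in 2-fold steps, at 30 µL/min, giving kon, koff and Kd.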
(In general: In SPR one partner is held on a chip, and binding of the other changes the refractive index at the surface.)

Data set [2] concerns the target T2, Monoglyceride lipase (Homo sapiens) (UniProt Q99685).
T2 sequence (whole entry): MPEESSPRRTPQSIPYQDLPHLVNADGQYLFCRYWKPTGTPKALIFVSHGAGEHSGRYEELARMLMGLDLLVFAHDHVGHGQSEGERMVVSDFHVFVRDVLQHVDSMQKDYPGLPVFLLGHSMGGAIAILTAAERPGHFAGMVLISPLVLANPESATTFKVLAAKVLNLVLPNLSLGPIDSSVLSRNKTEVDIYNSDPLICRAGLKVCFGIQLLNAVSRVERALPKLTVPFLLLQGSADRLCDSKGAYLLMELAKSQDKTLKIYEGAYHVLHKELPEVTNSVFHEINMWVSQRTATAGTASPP
Nature of the data set: Binding affinity to human MAGL assessed as dissociation rate constant by SPR analysis. Put shortly: as §1

Data set [3] deals with Mus musculus. The data set can be described thus: Downregulation of brain AA level in ip dosed mouse measured after 4 hrs. The class given is functional, organism-based. As to conditions: dose 3-30 mg/kg. In a few lines: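 Mice received 3, 10 or 30 mg/kg i.p. in NaCl/DMSO/Tween 80 (80/10/10) and were sacrificed after 4 h. Arachidonic acid in brain extracts was measured by LC/MS.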

Data set [4] deals with T3, Monoglyceride lipase (Mus musculus) (UniProt O35678).
T3 sequence (whole entry): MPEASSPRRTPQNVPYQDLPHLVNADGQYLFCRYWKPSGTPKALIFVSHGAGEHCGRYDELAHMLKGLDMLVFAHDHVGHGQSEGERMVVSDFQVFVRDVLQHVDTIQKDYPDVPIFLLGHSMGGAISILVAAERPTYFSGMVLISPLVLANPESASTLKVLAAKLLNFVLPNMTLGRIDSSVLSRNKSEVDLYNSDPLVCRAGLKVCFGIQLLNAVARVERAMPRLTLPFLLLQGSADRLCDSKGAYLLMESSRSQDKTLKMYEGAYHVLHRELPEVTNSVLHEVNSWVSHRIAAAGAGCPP
Nature of the data set: In vivo receptor occupancy at MAGL receptor in mouse at 30 mg/kg, ip measured after 2 hrs. The class given is functional, organism-based. In a few lines:
(§2)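 Mice dosed 30 mg/kg i.p. in NaCl/DMSO/TW80 (80/10/10). Brain proteome was prepared at set time points over 24 h and MAGL occupancy read by activity-based protein profiling.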

Data set [5] has as its target T3, Monoglyceride lipase (Mus musculus). The data set can be described thus: In vivo receptor occupancy at MAGL receptor in mouse at 30 mg/kg, ip measured after 24 hrs. It counts as functional, organism-based. In a few lines: as §2
The subject of data set [6] is Mus musculus. Nature of the data set: Antiinflammatory activity in LPS-induced CD-1 mouse neuroinflammation model assessed as decrease in peripheral tissue LCN2 mRNA expression at 30 mg/kg, ip measured after 6 hrs by qRT-PCR analysis. It counts as functional, organism-based. Put shortly: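 CD-1 mice were dosed with NaCl + vehicle, LPS (5 mg/kg) + vehicle, or LPS + inhibitor at 30 mg/kg i.p. (vehicle NaCl/DMSO/Tween 80, 80/10/10). They were sacrificed 6 h post-compound. LCN2 and IL1b mRNA in peripheral tissue were measured by droplet digital qRT-PCR.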
For orientation: Real-time PCR tracks product formation cycle by cycle.

Data set [7] is described as follows: Chemical stability at pH 4 incubated for 2 hrs. It counts as physicochemical. The following applies: buffer, pH 4, 2 h. In a few lines: (§3)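 Compound was held in aqueous buffer at the stated pH for 2 h at 37 °C.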
Data set [8] is described as follows: Chemical stability at pH 8 incubated for 2 hrs. The class given is physicochemical. The following applies: buffer, pH 8, 2 h. In a few lines: as §3
The nature of data set [9]: Clearance in human hepatocytes assessed per 10 million cells. The following applies: read-out: CLH. The class given is ADME, cell-based, Hepatocyte.
Data set [10] can be described thus: Plasma protein binding in human assessed as fraction unbound by equilibrium dialysis based LC-MS/MS method. The class given is ADME, cell-free. Put shortly:
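Equilibrium dialysis across a 12–14 kDa cutoff membrane in a Teflon 96-well device. Pooled frozen plasma is adjusted to pH 7.4 and spiked at 1000 nM initial total, against Soerensen buffer pH 7.4. Incubation is 5 h at 37 °C, 5% CO2, with diazepam control in each well. %fu = 100 × buffer/matrix concentration after dialysis; recovery accepted at 80–120%.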
(In general: Equilibrium dialysis compares concentrations on both sides of a semipermeable membrane.)

Data set [11] in a line: Plasma protein binding in rat assessed as fraction unbound by equilibrium dialysis based LC-MS/MS method. It counts as ADME, cell-free.
Data set [12] in a line: Bioavailability in Wistar rat at 10 mg/kg, ip measured upto 24 hrs by LC-MS/MS analysis. The class given is ADME, organism-based. As to conditions: in vivo.
The nature of data set [13]: Ratio of drug concentration in Wistar rat CSF to plasma at 10 mg/kg, ip measured upto 7 hrs by LC-MS/MS analysis. It counts as ADME, organism-based. Put shortly:
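Male Wistar rats, single dose. i.v. in NMP/0.9% NaCl 30:70; p.o. and i.p. in NMP/HPMC/diisooctyl sulfosuccinate 10:90; 3 per i.v./p.o. group, 6 i.p. K2EDTA plasma sampled 0.083–7 h, plus 24 h for i.v./p.o.; brain and CSF at 1, 2, 7 h (i.p. only). LC-MS/MS, noncompartmental analysis.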

The target of data set [14] is Voltage-gated inwardly rectifying potassium channel KCNH2 (Homo sapiens, UniProt Q12809). Nature of the data set: Inhibition of human ERG expressed in CHO cells by automated patch clamp method. It counts as toxicity, cell-based.
Chain of Voltage-gated inwardly rectifying potassium channel KCNH2 (Q12809 whole entry): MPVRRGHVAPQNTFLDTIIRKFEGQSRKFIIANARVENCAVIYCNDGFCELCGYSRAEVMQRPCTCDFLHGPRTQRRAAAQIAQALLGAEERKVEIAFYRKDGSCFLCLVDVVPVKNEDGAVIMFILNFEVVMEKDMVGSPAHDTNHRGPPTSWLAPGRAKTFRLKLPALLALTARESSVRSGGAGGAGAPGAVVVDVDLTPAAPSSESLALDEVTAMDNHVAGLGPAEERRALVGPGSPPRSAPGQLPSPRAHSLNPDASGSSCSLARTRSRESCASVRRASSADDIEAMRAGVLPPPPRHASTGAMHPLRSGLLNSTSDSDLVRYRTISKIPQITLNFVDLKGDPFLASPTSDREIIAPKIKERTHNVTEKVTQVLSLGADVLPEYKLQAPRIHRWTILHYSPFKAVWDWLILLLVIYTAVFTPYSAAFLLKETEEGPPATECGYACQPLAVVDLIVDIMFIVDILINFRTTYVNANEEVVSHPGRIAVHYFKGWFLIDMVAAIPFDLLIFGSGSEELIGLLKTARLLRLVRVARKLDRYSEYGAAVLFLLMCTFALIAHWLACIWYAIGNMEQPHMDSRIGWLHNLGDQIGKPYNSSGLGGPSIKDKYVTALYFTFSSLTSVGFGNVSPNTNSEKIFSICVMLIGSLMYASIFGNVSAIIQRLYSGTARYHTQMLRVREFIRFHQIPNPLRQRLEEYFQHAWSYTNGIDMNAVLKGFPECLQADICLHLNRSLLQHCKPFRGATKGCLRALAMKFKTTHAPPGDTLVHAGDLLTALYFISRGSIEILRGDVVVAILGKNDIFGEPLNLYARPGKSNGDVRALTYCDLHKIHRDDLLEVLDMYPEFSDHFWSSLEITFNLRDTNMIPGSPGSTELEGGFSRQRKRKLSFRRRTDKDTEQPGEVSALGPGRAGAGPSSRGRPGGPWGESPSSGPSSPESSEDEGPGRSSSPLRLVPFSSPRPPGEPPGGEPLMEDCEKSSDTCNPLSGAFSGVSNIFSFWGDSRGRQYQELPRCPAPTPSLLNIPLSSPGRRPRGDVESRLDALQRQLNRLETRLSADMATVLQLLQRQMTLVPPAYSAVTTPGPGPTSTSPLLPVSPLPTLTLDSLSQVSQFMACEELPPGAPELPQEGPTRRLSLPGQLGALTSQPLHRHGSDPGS
The nature of data set [15]: Average drug concentration in mouse plasma at 10 mg/kg, ip measured after 4 hrs. The class given is ADME, organism-based. The following applies: in vivo. Put shortly: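 Mice received 3, 10 or 30 mg/kg i.p. The compound was dissolved in DMSO/Tween 80 (1:1) and diluted with 8 parts saline (NaCl/DMSO/TW80 80/10/10). Plasma was taken 4 h after injection and average concentrations reported.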

Data set [16] can be described thus: Average drug concentration in mouse plasma at 30 mg/kg, ip measured after 8 hrs. The class given is ADME, organism-based. The following applies: in vivo. Put shortly:
(§4)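 In a time course, mice were injected i.p. with 30 mg/kg in NaCl/DMSO/Tween 80 (80/10/10). Average plasma levels were determined at the stated time points over 24 h.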

Data set [17] can be described thus: Average drug concentration in mouse plasma at 30 mg/kg, ip measured after 24 hrs. The class given is ADME, organism-based. As to conditions: in vivo. In a few lines: as §4
The nature of data set [18]: Drug concentration in mouse CSF at 30 mg/kg, ip measured after 2 hrs. The class given is ADME, organism-based, Cerebrospinal fluid. The following applies: read-out: Ct.
Data set [19] is described as follows: Drug concentration in mouse CSF at 30 mg/kg, ip measured after 8 hrs. The class given is ADME, organism-based, Cerebrospinal fluid. As to conditions: read-out: Ct.
A further data set concerns the target T4, Monoglyceride lipase (Rattus norvegicus, UniProt Q8R431).
T4 sequence (Q8R431 whole entry): T1 sequence (whole entry)
The data set can be described thus: Inhibition of rat MAGL using native substrate by Rapidfire MS assay.

Calls of active or inactive are those of the source.

Consider `O=C1CO[C@H]2CCN(C(=O)N3CCC(Cc4ccc(C(F)(F)F)cc4)CC3)C[C@H]2N1` [listing 1 of 2 here], for which the K in data set [1] is 2.6 10^5/M/s; in data set [2], 7.5 10^-3/s. Besides, the figures for the Activity entry (in the data set with Mus musculus [3]; in data set [4]; in [5]) were “Dose-Dependent Effect”, 96% and 5%, respectively. Further, the result with Mus musculus [6] was inactive.
Take `O=C1CO[C@H]2CCN(C(=O)N3CCC(Cc4ccc(C(F)(F)F)cc4)CC3)C[C@H]2N1` [listing 2 of 2 here]: the Stability result in [7] and in data set [8] was “Stable” each time. In addition, the hepatocyte CLint in data set [9] came to 1.9 µL/min/1e6 cells. The free fraction (fraction unbound) in data set [10] was 0.043; in data set [11], 0.032. For the same compound, the bioavailability in data set [12] is 111%. In addition, the concentration ratio (Kp) at 7 h in data set [13] was determined as 0.017. The IC50 in data set [14] was found to be 7.7 µM; on Monoglyceride lipase, 0.071 µM. The Cave in data set [15] is listed as 7496 nM; in data set [16], 21089 nM; in data set [17] it was 100 nM. Further, in data set [18], the concentration at 2 h worked out at 689 nM. Moreover, in data set [19], the concentration at 8 h was found to be 346 nM.
